# Experimental data pooled from the literature.
# Protocols differ between the studies behind these lines.
# Target: Beta-2 adrenergic receptor (ADRB2, Homo sapiens, UniProt P07550)
# Tested at: 10 µM
SMILES,test,inhibition [%]
CCCNc1nc2ccccc2n1Cc1ccc(Cl)cc1,ligand displacement,-10.2
O=C1N=C(N2CCCCN2)S/C1=C\c1ccc(F)cc1O,"ligand displacement, radioligand",< 10
CN1CCN(c2ccnc(NCCc3ccccc3)n2)CC1,ligand displacement,-3.49
Ic1cccc2cnccc12,"ligand displacement, radioligand",0
N#Cc1cc(Cn2c(N3CCCC3)nc3ccccc32)ccc1F,ligand displacement,0
O=C(c1ccc(F)cc1)N(Cc1ccccc1)C1CCCCC1,cell-free assay,7
O=C(Nc1ccc(S(=O)(=O)N2CCC(Cl)CC2)cc1)c1ccc([N+](=O)[O-])o1,"ligand displacement, radioligand",17
CC(=O)N1CCC(c2ccc(C(=O)NC3=NCCN3)cc2C(F)(F)F)CC1,ligand displacement,-14.2
CCN(CC)c1ccc(C2Nc3ccc(C(=O)c4ccccc4)cc3NC3=C2C(=O)CC(C)(C)C3)cc1 (stereo not shown),"ligand displacement, radioligand",1
Oc1cccc(Nc2nc(-c3ccc(F)cc3F)cs2)c1,cell-free assay,4
